The IC50 is the concentration that gives 50% inhibition.

Experiment [1] addresses Neuronal acetylcholine receptor; alpha3/beta2 (Rattus norvegicus, UniProt P04757+P12390). The experiment is described as follows: Inhibition of rat alpha3beta2 nAChR expressed in xenopus oocytes assessed as inhibition of Ach- induced response at -70 mV holding potential and measured for 1 to 5 days in presence of Ach stimulation by voltage-clamp based electrophysiological method. The class given is cell-based, Oocyte. In a few lines:
(§1)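 Xenopus oocytes expressing cloned rat or human nAChR subtypes, recorded 1–5 d after injection. Held at −70 mV at room temperature and pulsed with ACh for 1 s every 60 s while peptide was flowed on. Where noted, Ba²⁺ replaced Ca²⁺ to limit current run-up after block. Values from 3–5 separate oocytes.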

The nature of experiment [2]: Inhibition of human alpha1beta1deltaepsilon nAChR expressed in xenopus oocytes assessed as inhibition of Ach- induced response at -70 mV holding potential and measured for 1 to 5 days in presence of Ach stimulation by voltage-clamp based electrophysiological method. The experiment is classed as cell-based. The note with it: Oocyte. The method, boiled down:
as §1

Experiment [3] addresses Neuronal acetylcholine receptor; alpha2/beta2 (Homo sapiens, UniProt P17787+Q15822). The experiment is described as follows: Inhibition of human alpha2beta2 nAChR expressed in xenopus oocytes assessed as inhibition of Ach- induced response at -70 mV holding potential and measured for 1 to 5 days in presence of Ach stimulation by voltage-clamp based electrophysiological method. The experiment is classed as cell-based, Oocyte. The method, boiled down: as §1

The target of experiment [4] is Nicotinic acetylcholine receptor alpha9/alpha10 (Rattus norvegicus, UniProt P43144+Q9JLB5). The experiment is classed as cell-based, Oocyte.
The target of experiment [5] is Neuronal acetylcholine receptor; alpha9/alpha10 (Homo sapiens, UniProt Q9GZZ6+Q9UGM1). The experiment is described as follows: Inhibition of human alpha9alpha10 nAChR expressed in xenopus oocytes assessed as inhibition of Ach- induced response at -70 mV holding potential and measured for 1 to 5 days in presence of Ach stimulation by voltage-clamp based electrophysiological method. The experiment is classed as cell-based, Oocyte. The method, boiled down:
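Two-electrode voltage clamp on Xenopus oocytes expressing human α9α10, recorded 1–5 d after injection. Held at −70 mV at room temperature in Ca²⁺-containing ND-96. A 1 s pulse of 100 µM ACh was given every 60 s and peptide was flowed on. IC50 with 95% CI from 3–5 separate oocytes.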

The target of experiment [6] is Neuronal acetylcholine receptor; alpha2/beta2 (Rattus norvegicus, UniProt P12389+P12390). The experiment is described as follows: Inhibition of rat alpha2beta2 nAChR expressed in xenopus oocytes assessed as inhibition of Ach- induced response at -70 mV holding potential and measured for 1 to 5 days in presence of Ach stimulation by voltage-clamp based electrophysiological method. The class given is cell-based, Oocyte. In a few lines:
as §1

Experiment [7] addresses Neuronal acetylcholine receptor; alpha2/beta4 (Homo sapiens, UniProt P30926+Q15822). The experiment is described as follows: Inhibition of human alpha2beta4 nAChR expressed in xenopus oocytes assessed as inhibition of Ach- induced response at -70 mV holding potential and measured for 1 to 5 days in presence of Ach stimulation by voltage-clamp based electrophysiological method. The class given is cell-based, Oocyte. In a few lines:
as §1

Experiment [8] addresses Neuronal acetylcholine receptor; alpha2/beta4 (Rattus norvegicus, UniProt P12389+P12392). As to the kind of experiment: Inhibition of rat alpha2beta4 nAChR expressed in xenopus oocytes assessed as inhibition of Ach- induced response at -70 mV holding potential and measured for 1 to 5 days in presence of Ach stimulation by voltage-clamp based electrophysiological method. The class given is cell-based, Oocyte. In a few lines: as §1

In experiment [9] the target is Neuronal acetylcholine receptor; alpha3/beta2 (Homo sapiens, UniProt P17787+P32297). The experiment is described as follows: Inhibition of human alpha3beta2 nAChR expressed in xenopus oocytes assessed as inhibition of Ach- induced response at -70 mV holding potential and measured for 1 to 5 days in presence of Ach stimulation by voltage-clamp based electrophysiological method. The experiment is classed as cell-based, Oocyte. The method, boiled down: as §1

Experiment [10] addresses Neuronal acetylcholine receptor; alpha3/beta4 (Homo sapiens, UniProt P30926+P32297). As to the kind of experiment: Inhibition of human alpha3beta4 nAChR expressed in xenopus oocytes assessed as inhibition of Ach- induced response at -70 mV holding potential and measured for 1 to 5 days in presence of Ach stimulation by voltage-clamp based electrophysiological method. The class given is cell-based, Oocyte. In a few lines: as §1

The target of experiment [11] is Neuronal acetylcholine receptor; alpha3/beta4 (Rattus norvegicus, UniProt P04757+P12392). As to the kind of experiment: Inhibition of rat alpha3beta4 nAChR expressed in xenopus oocytes assessed as inhibition of Ach- induced response at -70 mV holding potential and measured for 1 to 5 days in presence of Ach stimulation by voltage-clamp based electrophysiological method. The experiment is classed as cell-based, Oocyte. The method, boiled down: as §1

Experiment [12] has as its target Neuronal acetylcholine receptor; alpha4/beta2 (Homo sapiens, UniProt P17787+P43681). As to the kind of experiment: Inhibition of human alpha4beta2 nAChR expressed in xenopus oocytes assessed as inhibition of Ach- induced response at -70 mV holding potential and measured for 1 to 5 days in presence of Ach stimulation by voltage-clamp based electrophysiological method. The experiment is classed as cell-based, Oocyte. The method, boiled down:
as §1

Experiment [13] concerns the target Neuronal acetylcholine receptor; alpha4/beta2 (Rattus norvegicus, UniProt P09483+P12390). As to the kind of experiment: Inhibition of rat alpha4beta2 nAChR expressed in xenopus oocytes assessed as inhibition of Ach- induced response at -70 mV holding potential and measured for 1 to 5 days in presence of Ach stimulation by voltage-clamp based electrophysiological method. The experiment is classed as cell-based, Oocyte. The method, boiled down:
as §1

Experiment [14] has as its target Neuronal acetylcholine receptor; alpha4/beta4 (Homo sapiens, UniProt P30926+P43681). As to the kind of experiment: Inhibition of human alpha4beta4 nAChR expressed in xenopus oocytes assessed as inhibition of Ach- induced response at -70 mV holding potential and measured for 1 to 5 days in presence of Ach stimulation by voltage-clamp based electrophysiological method. The class given is cell-based, Oocyte. In a few lines:
as §1

Experiment [15] addresses Neuronal acetylcholine receptor; alpha4/beta4 (Rattus norvegicus, UniProt P09483+P12392). As to the kind of experiment: Inhibition of rat alpha4beta4 nAChR expressed in xenopus oocytes assessed as inhibition of Ach- induced response at -70 mV holding potential and measured for 1 to 5 days in presence of Ach stimulation by voltage-clamp based electrophysiological method. The experiment is classed as cell-based, Oocyte. In a few lines:
as §1

Experiment [16] has as its target Nicotinic acetylcholine receptor alpha6/alpha3/beta4 (Homo sapiens, UniProt P30926+P32297+Q15825). The experiment is described as follows: Inhibition of human alpha6/alpha3beta4 nAChR expressed in xenopus oocytes assessed as inhibition of Ach- induced response at -70 mV holding potential and measured for 1 to 5 days in presence of Ach stimulation by voltage-clamp based electrophysiological method. The class given is cell-based, Oocyte. The method, boiled down:
as §1

The target of experiment [17] is Nicotinic acetylcholine receptor alpha6/alpha3/beta4 (Rattus norvegicus, UniProt P04757+P12392+P43143). The experiment is described as follows: Inhibition of rat alpha6/alpha3beta4 nAChR expressed in xenopus oocytes assessed as inhibition of Ach- induced response at -70 mV holding potential and measured for 1 to 5 days in presence of Ach stimulation by voltage-clamp based electrophysiological method. The class given is cell-based, Oocyte. In a few lines:
as §1

A short description of experiment [18]: Inhibition of human alpha6/alpha3beta2beta3 nAChR expressed in xenopus oocytes assessed as inhibition of Ach- induced response at -70 mV holding potential and measured for 1 to 5 days in presence of Ach stimulation by voltage-clamp based electrophysiological method. The note with it: Oocyte. The class given is cell-based. In a few lines:
as §1

Experiment [19] deals with Nicotinic acetylcholine receptor alpha6/alpha3/beta2/beta3 (Rattus norvegicus, UniProt P04757+P12390+P12391+P43143). As to the kind of experiment: Inhibition of rat alpha6/alpha3beta2beta3 nAChR expressed in xenopus oocytes assessed as inhibition of Ach- induced response at -70 mV holding potential and measured for 1 to 5 days in presence of Ach stimulation by voltage-clamp based electrophysiological method. The class given is cell-based, Oocyte. In a few lines: as §1
Nicotinic acetylcholine receptor alpha6/alpha3/beta2/beta3, sequence (P04757 whole entry): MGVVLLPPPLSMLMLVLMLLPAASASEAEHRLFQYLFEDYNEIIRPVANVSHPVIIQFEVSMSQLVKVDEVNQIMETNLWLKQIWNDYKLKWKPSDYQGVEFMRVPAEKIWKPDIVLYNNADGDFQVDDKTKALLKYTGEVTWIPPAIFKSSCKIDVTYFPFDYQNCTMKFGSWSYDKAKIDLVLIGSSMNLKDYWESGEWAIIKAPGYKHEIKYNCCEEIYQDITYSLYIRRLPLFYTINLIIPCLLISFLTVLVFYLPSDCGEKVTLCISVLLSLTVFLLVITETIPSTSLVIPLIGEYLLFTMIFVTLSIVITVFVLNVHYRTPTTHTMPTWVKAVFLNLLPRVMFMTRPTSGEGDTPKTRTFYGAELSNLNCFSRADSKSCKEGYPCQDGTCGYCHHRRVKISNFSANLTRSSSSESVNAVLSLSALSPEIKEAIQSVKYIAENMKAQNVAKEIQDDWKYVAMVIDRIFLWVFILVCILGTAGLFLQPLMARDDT
Nicotinic acetylcholine receptor alpha6/alpha3/beta2/beta3, sequence (P12390 whole entry): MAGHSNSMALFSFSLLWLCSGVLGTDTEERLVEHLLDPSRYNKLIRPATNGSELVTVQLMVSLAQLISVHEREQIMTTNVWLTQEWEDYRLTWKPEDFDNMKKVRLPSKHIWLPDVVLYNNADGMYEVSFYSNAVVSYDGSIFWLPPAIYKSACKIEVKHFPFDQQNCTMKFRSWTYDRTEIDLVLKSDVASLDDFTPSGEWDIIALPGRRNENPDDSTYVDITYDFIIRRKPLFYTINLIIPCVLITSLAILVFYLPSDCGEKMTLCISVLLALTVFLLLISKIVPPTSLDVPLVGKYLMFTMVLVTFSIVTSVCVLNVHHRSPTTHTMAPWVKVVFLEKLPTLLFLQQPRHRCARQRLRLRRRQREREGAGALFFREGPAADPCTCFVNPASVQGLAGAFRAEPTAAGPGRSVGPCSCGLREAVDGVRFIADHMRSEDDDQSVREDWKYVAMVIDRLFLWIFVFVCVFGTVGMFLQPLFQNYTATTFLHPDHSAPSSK
Nicotinic acetylcholine receptor alpha6/alpha3/beta2/beta3, sequence (P12391 whole entry): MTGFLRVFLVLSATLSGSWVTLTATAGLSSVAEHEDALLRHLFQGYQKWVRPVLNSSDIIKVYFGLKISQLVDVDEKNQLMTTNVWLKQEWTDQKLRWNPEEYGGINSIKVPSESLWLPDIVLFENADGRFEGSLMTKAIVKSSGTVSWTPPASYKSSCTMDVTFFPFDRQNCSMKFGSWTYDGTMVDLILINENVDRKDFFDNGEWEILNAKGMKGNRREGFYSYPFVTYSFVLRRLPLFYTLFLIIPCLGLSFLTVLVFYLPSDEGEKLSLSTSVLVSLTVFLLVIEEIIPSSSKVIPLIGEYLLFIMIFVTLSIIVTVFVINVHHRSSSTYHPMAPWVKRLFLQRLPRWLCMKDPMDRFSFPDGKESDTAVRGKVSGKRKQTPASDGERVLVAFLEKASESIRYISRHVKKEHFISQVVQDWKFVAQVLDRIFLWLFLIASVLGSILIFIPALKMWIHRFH
Nicotinic acetylcholine receptor alpha6/alpha3/beta2/beta3, sequence (P43143 whole entry): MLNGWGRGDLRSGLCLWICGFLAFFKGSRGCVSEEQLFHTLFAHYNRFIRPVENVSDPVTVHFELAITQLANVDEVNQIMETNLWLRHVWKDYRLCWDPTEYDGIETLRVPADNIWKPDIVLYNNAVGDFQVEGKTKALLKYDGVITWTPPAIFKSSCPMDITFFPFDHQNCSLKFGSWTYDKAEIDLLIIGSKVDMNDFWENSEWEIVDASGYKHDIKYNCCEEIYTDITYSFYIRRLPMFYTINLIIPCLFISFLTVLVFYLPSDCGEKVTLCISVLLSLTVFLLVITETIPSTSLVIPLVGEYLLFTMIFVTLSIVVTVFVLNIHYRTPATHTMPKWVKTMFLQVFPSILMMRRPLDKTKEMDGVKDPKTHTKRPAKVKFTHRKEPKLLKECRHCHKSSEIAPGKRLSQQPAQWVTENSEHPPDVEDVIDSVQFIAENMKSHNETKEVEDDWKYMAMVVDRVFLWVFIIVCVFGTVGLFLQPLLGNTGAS

Experiment [20] deals with Neuronal acetylcholine receptor subunit alpha-7 (Homo sapiens, UniProt P36544). The experiment is described as follows: Inhibition of human alpha7 nAChR expressed in xenopus oocytes assessed as inhibition of Ach- induced response at -70 mV holding potential and measured for 1 to 5 days in presence of Ach stimulation by voltage-clamp based electrophysiological method. The experiment is classed as cell-based, Oocyte. The method, boiled down: as §1
Neuronal acetylcholine receptor subunit alpha-7 (Homo sapiens, UniProt P36544), sequence (P36544 whole entry): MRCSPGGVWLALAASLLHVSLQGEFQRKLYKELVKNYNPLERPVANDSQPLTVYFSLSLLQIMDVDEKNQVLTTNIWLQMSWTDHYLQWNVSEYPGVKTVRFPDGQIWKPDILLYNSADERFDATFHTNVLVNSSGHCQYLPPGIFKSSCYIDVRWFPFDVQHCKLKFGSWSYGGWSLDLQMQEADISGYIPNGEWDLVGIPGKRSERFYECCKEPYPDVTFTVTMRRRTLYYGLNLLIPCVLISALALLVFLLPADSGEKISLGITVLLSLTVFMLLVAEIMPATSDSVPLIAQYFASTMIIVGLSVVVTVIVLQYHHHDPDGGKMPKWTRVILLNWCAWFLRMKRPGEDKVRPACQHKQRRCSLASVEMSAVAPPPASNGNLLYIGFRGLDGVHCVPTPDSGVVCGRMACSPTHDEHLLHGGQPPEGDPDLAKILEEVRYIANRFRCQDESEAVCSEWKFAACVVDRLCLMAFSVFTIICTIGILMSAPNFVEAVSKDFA

Experiment [21] has as its target Neuronal acetylcholine receptor subunit alpha-7 (Rattus norvegicus, UniProt Q05941). The experiment is described as follows: Inhibition of rat alpha7 nAChR expressed in xenopus oocytes assessed as inhibition of Ach- induced response at -70 mV holding potential and measured for 1 to 5 days in presence of Ach stimulation by voltage-clamp based electrophysiological method. The experiment is classed as cell-based, Oocyte. In a few lines:
as §1

Experiment [22] relates to Mus musculus. As to the kind of experiment: Analgesic activity against oxaliplatin-induced peripheral neuropathic pain mouse model assessed as reversal of oxaliplatin-induced cold allodynia by measuring withdrawal latency at 4 to 40 microg/kg, sc for 22 days (5 days per week) and measured after 24 hrs post-injection by cold-plate test chamber analysis. The experiment is classed as functional, organism-based. Conditions: dose 4-40 µg/kg, time 22.0 day. The method, boiled down:
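Mice, 8 per group. Oxaliplatin 3.5 mg/kg i.p. and peptide 4 or 40 µg/kg s.c., both in sterile 0.9% NaCl, given daily Wed–Fri and Mon–Tue through day 22; controls received saline. Cold allodynia tested on days 8, 15 and 22, 24 h after the last injection. Cold plate: 2–5 min acclimation at 23 °C, then cooled 10 °C/min until both forepaws lifted with shaking or licking. Mean ± SEM versus vehicle.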

Activity calls are given as the source filed them. No cut-off for these calls is given here.

Nicotinic acetylcholine receptor alpha6/alpha3/beta4 (Rattus norvegicus, UniProt P04757+P12392+P43143), sequence (P04757 whole entry): as the sequence (P04757 whole entry) above
Nicotinic acetylcholine receptor alpha6/alpha3/beta4 (Rattus norvegicus, UniProt P04757+P12392+P43143), sequence (P12392 whole entry): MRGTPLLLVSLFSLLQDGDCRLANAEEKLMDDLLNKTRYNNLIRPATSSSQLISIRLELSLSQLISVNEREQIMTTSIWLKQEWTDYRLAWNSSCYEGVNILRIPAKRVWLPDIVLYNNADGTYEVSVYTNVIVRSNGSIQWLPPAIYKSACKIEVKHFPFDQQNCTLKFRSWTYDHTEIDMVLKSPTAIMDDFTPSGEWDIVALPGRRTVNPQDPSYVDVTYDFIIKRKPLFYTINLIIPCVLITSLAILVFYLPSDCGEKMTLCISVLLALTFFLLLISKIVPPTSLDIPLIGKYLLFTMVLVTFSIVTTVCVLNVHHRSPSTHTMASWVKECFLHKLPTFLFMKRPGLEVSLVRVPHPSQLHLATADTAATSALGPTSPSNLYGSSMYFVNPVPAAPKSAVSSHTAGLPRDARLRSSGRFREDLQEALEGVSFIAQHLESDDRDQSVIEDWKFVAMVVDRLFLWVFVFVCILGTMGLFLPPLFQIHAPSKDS
Nicotinic acetylcholine receptor alpha6/alpha3/beta4 (Rattus norvegicus, UniProt P04757+P12392+P43143), sequence (P43143 whole entry): as the sequence (P43143 whole entry) above
Neuronal acetylcholine receptor; alpha3/beta2 (Rattus norvegicus, UniProt P04757+P12390), sequence (P04757 whole entry): as the sequence (P04757 whole entry) above
Neuronal acetylcholine receptor; alpha3/beta2 (Rattus norvegicus, UniProt P04757+P12390), sequence (P12390 whole entry): as the sequence (P12390 whole entry) above

In the case of `C[C@@H](O)[C@@H]1NC(=O)[C@H]2NC(=O)[C@H](NC(=O)CN)CSSC[C@H](NC(=O)[C@H](CCCNC(=N)N)NC(=O)[C@@H]3CCCN3C(=O)[C@H](CC(=O)O)NC1=O)C(=O)N[C@@H](CCCNC(=N)N)C(=O)N[C@@H](Cc1ccc(O)c(I)c1)C(=O)N[C@@H](CCCN)C(=O)N[C@H](C(=O)N[C@H](CC(=O)N[C@@H](CCCNC(=N)N)C(=O)O)Cc1ccc(O)cc1)CSSC2(C)C`, the IC50 in experiment [1] was more than 10 µM; in experiment [2] it was more than 10 µM; in experiment [3], more than 10 µM; in experiment [4], 0.39 nM; in [5], 0.05 nM; in [6], more than 10 µM. Moreover, the IC50 in experiment [7], in experiment [8], in experiment [9], in experiment [10], in experiment [11] and in [12] was more than 10 µM in each case. Further, the IC50 in experiment [13], in [14], in experiment [15], in experiment [16], in [17] and in experiment [18] was more than 10 µM in each case. For the same compound, the values for the IC50 in experiment [19], in [20] and in experiment [21] were more than 10 µM, 115 nM and more than 333 nM, respectively. In [22], the result was Active.

Values taken from ChEMBL document CHEMBL5214907 (J Med Chem, 2021).
